According to PMC7781011 (Journal of Inflammation Research, 2020):
“Also recorded” adds a separate entry of the source.

Assays:
[1] = test system: carrageenan-induced hind paw edema of rats; experiment: Carrageenan-induced rat paw edema model; assay type: in vivo, rat (male Fischer F344); conditions: for TXB2 levels in paw exudates / LTB4 levels in paw exudates / PGE2 levels in paw exudates / PGI2 levels in paw exudates: 400 ppm; for edema inhibition (maximum): 400 ppm in diet (oral), 3 hours after carrageenan injection; for LTB4 levels in paw exudates / PGE2 levels in paw exudates / PGI2 levels in paw exudates: compared to control (vehicle)
In short: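 Male F344 rats (350–400 g) fed AIN-76A diet, either control or with compound or reference inhibitor at 400 ppm; separate saline group. 0.1 mL 1% λ-carrageenan in saline injected subplantar into left hind paw, saline into right. Dorsiventral paw thickness by digital caliper before and 1–6 h after injection; % edema inhibition. Paw exudate PGE2, LTB4, TXB2 and PGI2 measured by ELISA. Stomach and organs examined for ulcers.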

mouse COX-1 = molecular target: T1, mouse COX-1 (Mus musculus, UniProt P22437); experiment: Cell-free fluorometric COX-1 assay; assay type: biochemical
T1 sequence (P22437 27-602): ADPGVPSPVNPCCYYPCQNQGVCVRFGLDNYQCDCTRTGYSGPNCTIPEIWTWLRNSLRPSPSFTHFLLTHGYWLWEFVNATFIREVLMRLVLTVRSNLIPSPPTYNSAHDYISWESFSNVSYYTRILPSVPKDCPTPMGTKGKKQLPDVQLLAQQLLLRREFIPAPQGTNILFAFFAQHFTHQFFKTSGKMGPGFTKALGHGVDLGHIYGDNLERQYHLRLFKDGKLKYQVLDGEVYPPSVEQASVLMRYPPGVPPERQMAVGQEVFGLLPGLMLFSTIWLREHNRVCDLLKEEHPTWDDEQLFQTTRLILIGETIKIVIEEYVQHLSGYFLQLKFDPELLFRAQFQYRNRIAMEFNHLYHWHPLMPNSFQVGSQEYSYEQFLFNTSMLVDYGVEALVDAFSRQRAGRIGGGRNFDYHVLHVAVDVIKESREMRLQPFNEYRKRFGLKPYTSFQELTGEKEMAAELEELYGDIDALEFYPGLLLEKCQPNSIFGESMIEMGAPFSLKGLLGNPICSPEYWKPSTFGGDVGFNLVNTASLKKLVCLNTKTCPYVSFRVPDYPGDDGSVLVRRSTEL

mouse 5-LOX = molecular target: T2, mouse 5-LOX (Mus musculus, UniProt P48999); experiment: Cell-free fluorometric 5-LOX assay; assay type: biochemical
T2 sequence (P48999 1-674): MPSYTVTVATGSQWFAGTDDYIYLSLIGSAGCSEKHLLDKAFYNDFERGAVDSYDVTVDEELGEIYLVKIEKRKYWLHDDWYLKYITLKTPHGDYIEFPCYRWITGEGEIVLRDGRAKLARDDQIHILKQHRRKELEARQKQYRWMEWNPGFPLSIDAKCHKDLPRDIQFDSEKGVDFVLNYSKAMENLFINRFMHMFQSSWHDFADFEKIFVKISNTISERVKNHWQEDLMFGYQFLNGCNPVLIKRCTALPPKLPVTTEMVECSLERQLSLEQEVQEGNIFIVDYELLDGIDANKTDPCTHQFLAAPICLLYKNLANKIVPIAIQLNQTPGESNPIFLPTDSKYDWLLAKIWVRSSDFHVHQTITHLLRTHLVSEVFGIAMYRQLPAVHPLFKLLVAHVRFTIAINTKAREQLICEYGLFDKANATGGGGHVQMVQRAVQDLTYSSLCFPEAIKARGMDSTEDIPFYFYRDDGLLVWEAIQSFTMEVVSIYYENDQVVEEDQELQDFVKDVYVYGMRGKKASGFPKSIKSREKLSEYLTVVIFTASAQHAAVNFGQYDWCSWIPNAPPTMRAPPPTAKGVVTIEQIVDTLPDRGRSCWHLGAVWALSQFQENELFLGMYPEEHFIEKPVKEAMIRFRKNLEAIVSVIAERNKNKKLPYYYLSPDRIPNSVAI

rat 5-LOX = molecular target: T3, rat 5-LOX (Rattus norvegicus, UniProt P12527); experiment: Cell-free fluorometric 5-LOX assay; assay type: biochemical
T3 sequence (P12527 1-673): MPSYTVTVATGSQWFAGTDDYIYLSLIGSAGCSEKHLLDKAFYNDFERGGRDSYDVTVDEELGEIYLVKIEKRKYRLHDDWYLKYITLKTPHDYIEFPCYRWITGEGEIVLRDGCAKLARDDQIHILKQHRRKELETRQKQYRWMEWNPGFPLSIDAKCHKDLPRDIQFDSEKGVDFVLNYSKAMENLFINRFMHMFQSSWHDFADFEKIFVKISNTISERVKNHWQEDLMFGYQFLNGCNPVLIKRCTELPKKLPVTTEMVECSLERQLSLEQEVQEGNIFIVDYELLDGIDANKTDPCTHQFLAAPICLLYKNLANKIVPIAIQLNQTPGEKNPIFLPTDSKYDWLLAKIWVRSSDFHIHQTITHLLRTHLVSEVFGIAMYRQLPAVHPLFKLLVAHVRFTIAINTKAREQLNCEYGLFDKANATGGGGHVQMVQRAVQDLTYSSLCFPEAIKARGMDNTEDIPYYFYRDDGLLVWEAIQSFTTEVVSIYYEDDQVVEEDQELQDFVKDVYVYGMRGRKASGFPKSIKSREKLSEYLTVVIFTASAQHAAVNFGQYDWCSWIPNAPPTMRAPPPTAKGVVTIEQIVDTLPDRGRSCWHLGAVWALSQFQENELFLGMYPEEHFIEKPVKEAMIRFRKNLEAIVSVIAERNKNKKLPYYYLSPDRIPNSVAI

mouse mPGES-1 = molecular target: T4, mouse mPGES-1 (Mus musculus, UniProt Q9JM51); experiment: Cell-free mPGES-1 assay; assay type: biochemical
T4 sequence (Q9JM51 1-153): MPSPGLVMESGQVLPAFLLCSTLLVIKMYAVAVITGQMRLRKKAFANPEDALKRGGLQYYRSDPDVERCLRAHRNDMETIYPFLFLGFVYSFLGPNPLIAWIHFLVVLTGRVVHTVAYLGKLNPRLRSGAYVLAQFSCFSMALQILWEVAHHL
In short: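 Enzyme in 15 mM Tris-HCl pH 7.4 with 1 mM GSH, preincubated 20 min with compound (0.1–100 µM); plate held 15 min at 20°C. PGH2 (final 2.8 µM) added, 45 s at room temperature, then stopped with SnCl2 in 1N HCl. PGE2 by ELISA, in triplicate, % inhibition versus untreated. Human enzyme from E. coli or commercial; mouse enzyme from vas deferens/seminal vesicles. IC50 by four-parameter nonlinear regression.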

Compound	TXB2 levels in paw exudates [1]	gastrointestinal (and other) toxicity ([1]; 400 ppm in diet)	edema inhibition (maximum) [1] [%]	LTB4 levels in paw exudates [1]	PGE2 levels in paw exudates [1]	PGI2 levels in paw exudates [1]	inhibition of COX-1 activity (mouse COX-1; cell-free, mouse, up to the tested range of 1 mM)	IC50 (mouse 5-LOX) [µM]	IC50 (rat 5-LOX) [µM]	IC50 (mouse mPGES-1) [µM]	IC50 (mouse COX-1) [µM]
CC1(C)Cc2c(-c3ccccc3)c(-c3ccc(Cl)cc3)c(CC(=O)NCC(=O)O)n2C1 [LFA-9, 2-[[2-[2-(4-chlorophenyl)-6,6-dimethyl-1-phenyl-5,7-dihydropyrrolizin-3-yl]acetyl]amino]acetic acid]	maintained homeostasis	did not show any gastrointestinal toxicity; also recorded: did not show any gastrointestinal and any other toxicities	70.4	reduced	reduced	spared	did not show inhibition	2.64	0.89	0.52	–
CC1(C)Cc2c(-c3ccccc3)c(-c3ccc(Cl)cc3)c(CC(=O)O)n2C1 [Licofelone, reference compound]	reduced	–	61.7	reduced	reduced	reduced	–	2.34	0.64	> 15	1.74
